Published values gathered from unrelated publications.
Lines come from different studies, so protocols differ.
Target: Casein kinase I isoform gamma-3 (CSNK1G3, Homo sapiens, UniProt Q9Y6M4)

CCS(=O)(=O)c1cc2cc(C[C@@](O)(CC(C)(C)c3ccc(F)cc3C(N)=O)C(F)(F)F)[nH]c2cn1  remaining binding (cell-free assay; competition with immobilised ligand; 1 µM): 100%
Cn1c2c(c3ccc(Cl)c(Cl)c31)C(C#N)C(C)(C)NC2=O (centres unmarked)  ΔTm (thermal stability; DSF; 10 µM): 0.5 °C
CN(c1nccc(-c2cnn3ncccc23)n1)C1CC1  remaining binding (binding; 1 µM): 100%
Cn1c2c(c3ccc(Cl)c(Cl)c31)C(C#N)C1(CCOCC1)NC2=O (centres unmarked)  ΔTm (thermal stability; DSF; 10 µM): 0.2 °C
CS(=O)(=O)c1cc(C2(NC(=O)c3cncc4c3cnn4-c3ccc(F)cc3)CC2)ccn1  remaining binding (cell-free assay; competition with immobilised ligand; 1 µM): 100%
O=C1Nc2ccc(Cl)cc2C1=Cc1cc(Cl)c(O)c(Cl)c1  remaining signal (cell-free assay; 0.5 µM): 93%
CCCOc1ccc([C@@H]2[C@@H](C(=O)O)[C@H](c3ccc4c(c3)OCO4)CN2CC(=O)Nc2c(CC)cccc2CC)cc1  remaining binding (cell-free assay; competition with immobilised ligand; 1 µM): 100%
CCN1CCC2(CC1)NC(=O)c1c(c3ccc(Cl)c(Cl)c3n1C)C2C#N (racemic)  ΔTm (thermal stability; DSF; 10 µM): 0.8 °C
N#CCCc1ccc2c(c1)-c1[nH]c3ccc([N+](=O)[O-])cc3c1CC(=O)N2  remaining signal (cell-free assay; 0.5 µM): 89.7%
CC(C)(O)[C@H]1CC[C@H](Nc2ccc3ncc(-c4cccc(C(F)(F)F)c4)n3n2)CC1  remaining activity (enzyme activity; inhibitor; 1 µM): 90%
COc1cc2ncnc(Nc3ccc(Oc4ccccc4)cc3C)c2cc1OC  inhibition (enzyme activity; inhibitor; 1 µM): 4%
N#CC1c2c([nH]c3c(Cl)c(Cl)ccc23)C(=O)NC12CCCCC2 (racemic)  ΔTm (thermal stability; DSF; 10 µM): 0.2 °C
CCCS(=O)(=O)Nc1ccc(F)c(C(=O)c2c[nH]c3ncc(-c4ccc(Cl)cc4)cc23)c1F  inhibition (enzyme activity; inhibitor; 1 µM): < 10%
Cc1ccc(NC(=O)c2ccc(C)c(C(F)(F)F)c2)cc1C#Cc1nn(C2CCC(O)CC2)c2ncnc(N)c12 (centres unmarked)  remaining signal (cell-free assay; 10 µM): 103%
Cc1cc(-n2nc(Cc3cc(F)cc(C(F)(F)F)c3)nc2C)ccc1C(N)=O  remaining binding (cell-free assay; competition with immobilised ligand; 1 µM): 95%
CS(=O)(=O)CCNCc1ccc(-c2ccc3ncnc(Nc4ccc(OCc5cccc(F)c5)c(Cl)c4)c3c2)o1  remaining signal (cell-free assay; 0.5 µM): 104%
O=C(Nc1cnn(-c2csc(C(=O)NC3COC3)c2)c1)Nc1c(F)cccc1Cl  remaining activity (enzyme activity; inhibitor; 5 µM): 92.6%
CC(C)(C)c1nc(-c2cccc(NS(=O)(=O)c3c(F)cccc3F)c2F)c(-c2ccnc(N)n2)s1  remaining activity (enzyme activity; inhibitor; radiometric; 1 µM): 91%
Cc1ccc(Nc2nccc(N(C)c3ccc4c(C)n(C)nc4c3)n2)cc1S(N)(=O)=O  inhibition (enzyme activity; inhibitor; 0.3 µM): -8%
NS(=O)(=O)c1cc(NC(=O)Cc2ccccc2)ccc1Oc1cccc(Cl)c1  remaining binding (cell-free assay; competition with immobilised ligand; 1 µM): 74%
CCC1(CC)NC(=O)c2c(c3ccc(Cl)c(Cl)c3n2C)C1C#N (centres unmarked)  ΔTm (thermal stability; DSF; 10 µM): 0 °C
O=C1NC(=O)c2cc(Nc3ccc(F)cc3)c(Nc3ccc(F)cc3)cc21  remaining signal (cell-free assay; 0.5 µM): 90.7%
CNC(=O)c1cc(Oc2ccc(NC(=O)Nc3ccc(Cl)c(C(F)(F)F)c3)cc2)ccn1  inhibition (enzyme activity; inhibitor; 0.3 µM): -4%
O=S(=O)(NC1CCC(c2cc(F)ccc2F)(S(=O)(=O)c2ccc(Cl)cc2)CC1)C(F)(F)F (centres unmarked)  remaining binding (cell-free assay; competition with immobilised ligand; 1 µM): 83%
CCOc1cc(-c2nncn2C)ccc1Nc1ncc2cc(C)nc(NCC(C)(C)C)c2n1  inhibition (enzyme activity; inhibitor; FRET; 1 µM): < 15%
O=C(N[C@H]1CCCCC/C=C\C2C[C@@]2(C(=O)O)NC(=O)[C@@H]2C[C@@H](Oc3ccncc3)CN2C1=O)OC1CCCC1 (some centres unmarked)  remaining binding (binding; competition with immobilised ligand; 1 µM): 100%
COc1cc2c(Nc3ccc(Br)cc3F)ncnc2cc1OCC1CCN(C)CC1  remaining signal (cell-free assay; 0.5 µM): 98.1%
Cn1c2c(Cl)c(Cl)ccc2c2cc[nH]c(=O)c21  ΔTm (thermal stability; DSF; 10 µM): -0.2 °C
CC(C)CC(=O)N1CCc2nc(-c3ccc(Br)cc3)nc(N(C)Cc3ccccc3)c2C1  remaining binding (cell-free assay; competition with immobilised ligand; 0.1 µM): 100%
